{"data": "Results gathered from unrelated publications", "target": "Phosphatidylinositol 4-kinase beta (PI4KB, Homo sapiens, UniProt Q9UBF8)", "note": "Lines come from different studies, so protocols differ."}
{"Structure (SMILES)": "CC1CCCN1c1nccc(-c2cnn3ncccc23)n1 (stereo not shown)", "test": "binding", "conditions": "1 µM", "quantity": "remaining binding", "value": "100%"}
{"Structure (SMILES)": "CS(=O)(=O)Nc1cccc(-c2csc(NC(=O)CSc3nc4nccnc4c(=O)n3CCc3ccccc3)n2)c1", "test": "enzyme activity, inhibitor", "conditions": "10 µM", "quantity": "inhibition", "value": "17%"}
{"Structure (SMILES)": "Cc1ccc(C(=O)Nc2ccc(CN3CCN(C)CC3)c(C(F)(F)F)c2)cc1C#Cc1cnc2cccnn12", "test": "enzyme activity, inhibitor", "conditions": "23.5 nM", "quantity": "remaining activity", "value": "89%"}
{"Structure (SMILES)": "c1ccc(CNc2nc(N3CCOc4ccccc43)nc3c2CCCC3)cc1", "test": "target engagement in cells, inhibitor, chemoproteomics", "conditions": "20 mM", "quantity": "inhibition", "value": "-16.5%"}
{"Structure (SMILES)": "Nc1ncnc2occ(-c3ccc(NC(=O)Nc4cc(C(F)(F)F)ccc4F)cc3)c12", "test": "enzyme activity, inhibitor", "conditions": "20 µM", "quantity": "remaining activity", "value": "5.9%"}
{"Structure (SMILES)": "O=C(Nc1cnc(Oc2ccc(F)cc2)nc1)N1CCc2ncccc2[C@@H]1c1ccc(F)cc1", "test": "cell-free assay, competition with immobilised ligand", "conditions": "1 µM", "quantity": "remaining binding", "value": "89%"}
{"Structure (SMILES)": "O=C(Nc1nccs1)C(c1cc(F)ccc1O)N1Cc2ccccc2C1=O (stereo not shown)", "test": "enzyme activity, inhibitor", "conditions": "1 µM", "quantity": "inhibition", "value": "9%"}
{"Structure (SMILES)": "O=C(CSc1nc2nccnc2c(=O)n1CCc1ccccc1)Nc1ccccc1", "test": "enzyme activity, inhibitor", "conditions": "10 µM", "quantity": "inhibition", "value": "< 20%"}
{"Structure (SMILES)": "CN(C)CC#Cc1ccc(OCCCc2sc(N3CCc4cccc(C(=O)Nc5nc6ccccc6s5)c4C3)nc2C(=O)O)c(F)c1", "test": "cell-free assay, competition with immobilised ligand", "conditions": "1 µM", "quantity": "remaining binding", "value": "100%"}
{"Structure (SMILES)": "CCCCNc1ncc2c(-c3ccc(F)cc3)nn(C[C@H]3CC[C@H](N)CC3)c2n1", "test": "target engagement in cells, inhibitor, chemoproteomics", "conditions": "20 mM", "quantity": "inhibition", "value": "29.3%"}
